According to ChEMBL document CHEMBL5143719, “Cosolvent Sites-Based Discovery of Mycobacterium Tuberculosis Protein Kinase G Inhibitors” (J Med Chem, 2022):
Active and inactive are the calls of the source. The rule behind the calls is not given here.

Columns and labels:
[1] = molecular target: T1, Serine/threonine-protein kinase PknG (Mycobacterium tuberculosis, UniProt P9WI73); assay: Binding affinity to full length Mycobacterium tuberculosis protein kinase G expressed in Escherichia coli BL21 assessed as dissociation constant at 21 degreeC by fluorescence spectroscopy based
T1 sequence (P9WI73 whole entry): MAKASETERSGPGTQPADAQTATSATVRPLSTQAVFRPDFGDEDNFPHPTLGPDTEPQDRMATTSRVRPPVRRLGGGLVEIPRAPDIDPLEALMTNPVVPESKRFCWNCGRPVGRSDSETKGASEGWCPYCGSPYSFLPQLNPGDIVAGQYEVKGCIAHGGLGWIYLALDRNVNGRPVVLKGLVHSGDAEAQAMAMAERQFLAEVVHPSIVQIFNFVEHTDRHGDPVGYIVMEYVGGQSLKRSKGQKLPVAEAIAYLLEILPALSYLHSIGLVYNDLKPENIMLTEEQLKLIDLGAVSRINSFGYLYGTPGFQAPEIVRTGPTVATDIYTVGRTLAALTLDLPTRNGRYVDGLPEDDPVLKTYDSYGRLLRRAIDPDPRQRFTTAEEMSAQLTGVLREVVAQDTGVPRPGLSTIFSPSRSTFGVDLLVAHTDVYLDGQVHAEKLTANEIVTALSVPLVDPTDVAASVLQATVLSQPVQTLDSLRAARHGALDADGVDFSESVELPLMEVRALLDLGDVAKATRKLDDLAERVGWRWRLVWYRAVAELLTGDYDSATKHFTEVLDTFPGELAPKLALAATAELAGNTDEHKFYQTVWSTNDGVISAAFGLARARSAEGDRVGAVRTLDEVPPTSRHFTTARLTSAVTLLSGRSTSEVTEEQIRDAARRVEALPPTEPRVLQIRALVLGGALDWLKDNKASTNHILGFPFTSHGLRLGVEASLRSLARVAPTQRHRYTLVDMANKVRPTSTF

[2] = test system: Mycobacterium tuberculosis; assay: Antimycobacterial activity against Mycobacterium tuberculosis H37Rv infected in human THP-1 cells assessed as reduction in intracellular survival at 1 to 10 uM measured after 24 to 48 hrs; format: functional, organism-based; conditions: dose 1-10 µM, time 24-48 hrs
Summary of the method: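 THP-1 monocytes were differentiated with 10 ng/mL PMA for 48 h and infected with Mtb H37Rv (MOI 10) for 2 h. Cells were washed and cultured without penicillin–streptomycin with compound at 1 and 10 μM for 24 and 48 h. Lysis was in 0.05% Triton X-100; serial dilutions were plated in quadruplicate on 7H10 OADC. CFU were counted after 3 weeks. Welch's ANOVA with Dunnett T3.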

THP-1 = assay: Cytotoxicity against human THP1 cells assessed as reduction in cell viability at 1 to 10 uM measured for 3 to 48 hrs by trypan blue assay; format: toxicity, cell-based; conditions: thp-1, 10 µM, dose lower 1 µM, time lower 3 hrs, dose upper 10 µM, time upper 48 hrs
Summary of the method: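 PMA-differentiated THP-1 macrophages were exposed to compound at 1 and 10 μM for 3, 5, 24 and 48 h. Viability was scored by trypan blue exclusion, in triplicate, as percent of untreated control cells.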

[3] = molecular target: T1, Serine/threonine-protein kinase PknG; assay: Inhibition of full length Mycobacterium tuberculosis protein kinase G using His-tagged GarA as substrate in presence of [gamma32P] ATP measured after 12 to 24 hrs by radiometric kinase assay
[4] = molecular target: Serine/threonine-protein kinase PknG (Mycobacterium tuberculosis) (UniProt P9WI73); assay: Inhibition of full length Mycobacterium tuberculosis protein kinase G at 40 uM using GarA as substrate in presence of ATP relative to control
Sequence of Serine/threonine-protein kinase PknG (Mycobacterium tuberculosis) (P9WI73 whole entry): as above
Summary of the method: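 End-point assay with full-length PknG 1 μM, GarA 25 μM and ATP 2 μM, in 25 mM Tris-HCl pH 7.4, 2 mM MnCl2 and 1–2% DMSO. Reactions ran 60 min at 37 °C, after which remaining ATP was read by Kinase-Glo Plus luminescence. Inhibition was referenced to no-compound (DMSO) and no-GarA controls. Duplicates.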

Q: How did the Kd [1] turn out when `NC(=O)c1c(N)c(C(=O)c2ccc(Br)cc2)n2ccccc12` was run?
A: 1300 nM

Q: With `NC(=O)c1c(N)c(C(=O)c2ccc(F)cc2)n2ccccc12` as the molecule, how does the Activity [2] read?
A: Active

Q: What about the Activity (THP-1) of the same molecule?
A: Non-Toxic

Q: With `CCN1CCCC1CNC(=O)Nc1sc2c(c1C(N)=O)CCCC2` (configuration not stated) as the molecule, how does the Activity [2] read?
A: Active

Q: For `NC(=O)c1c(N)c(C(=O)c2ccccc2)n2ccccc12`, which Kd [1] is on record?
A: 1800 nM

Q: How did the IC50 [3] turn out when `NC(=O)c1c(NC(=O)C2CC2)sc2c1CCCC2` was run?
A: 900 nM

Q: What about the Activity [2] of the same molecule?
A: Active

Q: Which inhibition [4] does the source give for `CS(=O)(=O)Nc1ccc(-c2cc(-c3ccccc3)cc(C(N)=O)c2N)cc1` here?
A: 50%

Q: With `NC(=O)c1c(NC(=O)NCC2CCCO2)sc2c1CCCC2` (configuration not stated) as the molecule, how does the Activity [2] read?
A: Active

Q: What does the source list for `CC(C)c1ccc(C(=O)c2c(N)c(C(N)=O)c3ccccn23)cc1`?
A: Activity [2]: Active; Activity (THP-1): Non-Toxic

Q: Which Kd [1] does the source give for `CCOc1ccc(C(=O)c2c(N)c(C(N)=O)c3ccccn23)cc1` here?
A: 13000 nM
